In ChEMBL document CHEMBL4004844, “Structure-based design, synthesis and antitumoral evaluation of enulosides” (Eur J Med Chem, 2017):

What was measured:
NCI-H292 [1] = assay: Growth inhibition of human NCI-H292 cells after 72 hrs by MTT assay; format: functional, cell-based; conditions: NCI-H292, 72 h
In short: (§1)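 Cells kept in RPMI 1640 or DMEM with 10% FBS, 2 mM glutamine, penicillin/streptomycin, at 37 °C and 5% CO2. Seeded at 10⁵ cells/mL (adherent NCI-H292, MCF-7, HEP-2) or 3 × 10⁵ cells/mL (HL-60). Compounds at 0.1–25 in 0.1% DMSO for 72 h, with DMSO controls. MTT read at 595 nm. IC50 with 95% CI from nonlinear regression, two experiments.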

MCF7 [2] = assay: Growth inhibition of human MCF7 cells after 72 hrs by MTT assay; format: functional, cell-based; conditions: MCF7, 72 h; in short: as §1
HL-60 [3] = assay: Growth inhibition of human HL60 cells after 72 hrs by MTT assay; format: functional, cell-based; conditions: HL-60, 72 h
HEp-2 [4] = assay: Growth inhibition of human Hep2 cells after 72 hrs by MTT assay; format: functional, cell-based; conditions: HEp-2, 72 h; in short: as §1
[5] = Solubility in water; format: physicochemical; conditions: buffer
NCI-H292 [6] = assay: Growth inhibition of human NCI-H292 cells at 25 ug/ml after 72 hrs by MTT assay relative to control; format: functional; conditions: NCI-H292, 72 h, read-out: GI
In short: (§2)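 Preliminary single-concentration screen at 25 by MTT reduction. Cells seeded at 10⁵ cells/mL (adherent) or 3 × 10⁵ cells/mL (HL-60), exposed for 72 h in 0.1% DMSO. Percent growth inhibition relative to DMSO-treated controls, from absorbance at 595 nm.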

MCF7 [7] = assay: Growth inhibition of human MCF7 cells at 25 ug/ml after 72 hrs by MTT assay relative to control; format: functional; conditions: MCF7, 72 h, read-out: GI; in short: as §2
HL-60 [8] = assay: Growth inhibition of human HL60 cells at 25 ug/ml after 72 hrs by MTT assay relative to control; format: functional; conditions: HL-60, 72 h, read-out: GI; in short: as §2
HEp-2 [9] = assay: Growth inhibition of human Hep2 cells at 25 ug/ml after 72 hrs by MTT assay relative to control; format: functional; conditions: HEp-2, 72 h, read-out: GI; in short: as §2

Compound | IC50 (NCI-H292 [1]) | IC50 (MCF7 [2]) | IC50 (HL-60 [3]) | solubility [5] | IC50 (HEp-2 [4]) | inhibition of growth at 25 µg/mL (NCI-H292 [6]) | inhibition of growth at 25 µg/mL (MCF7 [7]) | inhibition of growth at 25 µg/mL (HL-60 [8]) | inhibition of growth at 25 µg/mL (HEp-2 [9])
CC(C)O[C@@H]1C=CC(=O)[C@@H](CO)O1 | 24.2 µM | 36 µM | 9.7 µM | – | 34.9 µM | – | – | – | –
COCCOCCOCCO[C@@H]1C=CC(=O)[C@@H](CO)O1 | 35.5 µM | – | 7.9 µM | Soluble | 32.1 µM | – | – | – | –
CCO[C@@H]1C=CC(=O)[C@@H](CO)O1 | 18 µM | – | 3.5 µM | – | 5.8 µM | 100% | 97.2% | 100% | 100%
CCO[C@@H]1C=C[C@H](OC(C)=O)[C@@H](COC(C)=O)O1 | – | – | – | – | – | 2.1% | 5.1% | 12.3% | 9.3%
O=C1C=C[C@@H](OC2CCCC2)O[C@@H]1CO | 19.8 µM | 20.7 µM | 4.2 µM | – | 8 µM | – | – | – | –
CCO[C@@H]1C=C[C@H](O)[C@@H](CO)O1 | – | – | – | – | – | 17.4% | 20.4% | 31.4% | 12.5%
COc1cccc2c1C(=O)c1c(O)c3c(c(O)c1C2=O)C[C@@](O)(C(=O)CO)C[C@@H]3O[C@H]1C[C@H](N)[C@H](O)[C@H](C)O1 [DOXORUBICIN] | 0.6 µM | 0.6 µM | – | – | 1.3 µM | – | – | – | –

More lines, in order of falling IC50 (NCI-H292 [1]), values ahead:

IC50 (NCI-H292 [1]) | IC50 (MCF7 [2]) | IC50 (HL-60 [3]) | solubility [5] | Compound | IC50 (HEp-2 [4]) | inhibition of growth at 25 µg/mL (NCI-H292 [6]) | inhibition of growth at 25 µg/mL (MCF7 [7]) | inhibition of growth at 25 µg/mL (HL-60 [8]) | inhibition of growth at 25 µg/mL (HEp-2 [9])
15.6 µM | 18.3 µM | 10.7 µM | – | CCCO[C@@H]1C=CC(=O)[C@@H](CO)O1 | 13.4 µM | – | – | – | –
12.7 µM | – | 2.5 µM | – | C#CCCO[C@@H]1C=CC(=O)[C@@H](CO)O1 | 7.1 µM | – | – | – | –
10.3 µM | 16.3 µM | 4.9 µM | – | C=CCO[C@@H]1C=CC(=O)[C@@H](CO)O1 | 26.1 µM | – | – | – | –
6.6 µM | 10.4 µM | 9.3 µM | – | C#CCO[C@@H]1C=CC(=O)[C@@H](CO)O1 | 15.4 µM | – | – | – | –
3.8 µM | 11.1 µM | 27.3 µM | – | O=C1C=C[C@@H](OCc2ccccc2)O[C@@H]1CO | 8.5 µM | – | – | – | –
2.6 µM | 11 µM | 13.3 µM | – | O=C1C=C[C@@H](OC2CCCCC2)O[C@@H]1CO | 7.5 µM | – | – | – | –
